Results: ChEMBL document CHEMBL5058577, “EUbOPEN Chemogenomics Library 2 (Multiplex)” (2022)

Tested on: U2OS
Test: Multiplex assay against U2OS
Format: toxicity, cell-based
Conditions: human
Summary of the method: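 Cells were classed with CellPathfinder machine-learning gating, first as Hoechst high-intensity objects or normal cells, then (normal cells) as healthy, pyknosed or fragmented nuclei, and finally (pyknosed cells) as mitotic or apoptotic. Staining of live cells at seeding used Hoechst33342, BioTracker Green Microtubule Cytoskeleton Dye, MitoTracker Red and Annexin V Alexa Fluor 680, with imaging on a CQ1 microscope at 37°C and 5% CO2 after compound addition. Tubulin, mitochondrial-mass and membrane-permeability phenotypes are per cents of healthy-nucleus cells.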

[1] = 12 h, 1 µM, compound concentration 1 uM, replicate 1
[2] = 12 h, 1 µM, compound concentration 1 uM, replicate 2
[3] = 12 h, 10 µM, compound concentration 10 uM, replicate 1
[4] = 12 h, 10 µM, compound concentration 10 uM, replicate 2
[5] = 24 h, 1 µM, compound concentration 1 uM, replicate 1
[6] = 24 h, 1 µM, compound concentration 1 uM, replicate 2
[7] = 24 h, 10 µM, compound concentration 10 uM, replicate 1
[8] = 24 h, 10 µM, compound concentration 10 uM, replicate 2
[9] = 48 h, 1 µM, compound concentration 1 uM, replicate 1
[10] = 48 h, 1 µM, compound concentration 1 uM, replicate 2
[11] = 48 h, 10 µM, compound concentration 10 uM, replicate 1
[12] = 48 h, 10 µM, compound concentration 10 uM, replicate 2

## CCCCC[C@H](O)/C=C/[C@H]1[C@H](O)CC(=O)[C@@H]1CCCCCCC(=O)O [ALPROSTADIL]
[1]
  Population Apoptotic (%): 100%
  Population Fragmented Nuclei (%): 31%
  Population Healthy Nuclei (%): 62%
  Population Hoechst High Intensity Objects (%): 1%
  Population Membrane Permeable-Phenotype (%): 4%
  Population Mitochondria Different-Phenotype (%): 2%
  Population Mitotic Cells (%): 0%
  Population Normal (%): 98%
  Population Pyknosed Nuclei (%): 6%
  Population Tubulin-Different-Phenotype (%): 2%
  Total Cell Count: 219
[2]
  Population Apoptotic (%): 77%
  Population Fragmented Nuclei (%): 11%
  Population Healthy Nuclei (%): 81%
  Population Hoechst High Intensity Objects (%): 0%
  Population Membrane Permeable-Phenotype (%): 9%
  Population Mitochondria Different-Phenotype (%): 5%
  Population Mitotic Cells (%): 22%
  Population Normal (%): 100%
  Population Tubulin-Different-Phenotype (%): 6%
  Total Cell Count: 132
[3]
  Population Apoptotic (%): 71%
  Population Fragmented Nuclei (%): 23%
  Population Healthy Nuclei (%): 69%
  Population Hoechst High Intensity Objects (%): 1%
  Population Membrane Permeable-Phenotype (%): 1%
  Population Mitochondria Different-Phenotype (%): 0%
  Population Mitotic Cells (%): 28%
  Population Normal (%): 98%
  Population Pyknosed Nuclei (%): 6%
  Population Tubulin-Different-Phenotype (%): 0%
  Total Cell Count: 222
[4]
  Population Apoptotic (%): 77%
  Population Fragmented Nuclei (%): 15%
  Population Healthy Nuclei (%): 75%
  Population Hoechst High Intensity Objects (%): 2%
  Population Membrane Permeable-Phenotype (%): 5%
  Population Mitochondria Different-Phenotype (%): 3%
  Population Mitotic Cells (%): 22%
  Population Normal (%): 97%
  Population Pyknosed Nuclei (%): 8%
  Population Tubulin-Different-Phenotype (%): 5%
  Total Cell Count: 104
[5]
  Population Apoptotic (%): 91%
  Population Fragmented Nuclei (%): 25%
  Population Healthy Nuclei (%): 65%
  Population Hoechst High Intensity Objects (%): 1%
  Population Membrane Permeable-Phenotype (%): 5%
  Population Mitochondria Different-Phenotype (%): 2%
  Population Mitotic Cells (%): 8%
  Population Normal (%): 98%
  Population Pyknosed Nuclei (%): 9%
  Population Tubulin-Different-Phenotype (%): 3%
  Total Cell Count: 263
[6]
  Population Apoptotic (%): 87%
  Population Fragmented Nuclei (%): 14%
  Population Healthy Nuclei (%): 75%
  Population Hoechst High Intensity Objects (%): 0%
  Population Membrane Permeable-Phenotype (%): 8%
  Population Mitochondria Different-Phenotype (%): 4%
  Population Mitotic Cells (%): 12%
  Population Normal (%): 99%
  Total Cell Count: 166
[7]
  Population Apoptotic (%): 94%
  Population Fragmented Nuclei (%): 19%
  Population Healthy Nuclei (%): 74%
  Population Hoechst High Intensity Objects (%): 1%
  Population Membrane Permeable-Phenotype (%): 5%
  Population Mitochondria Different-Phenotype (%): 0%
  Population Mitotic Cells (%): 5%
  Population Normal (%): 98%
  Population Pyknosed Nuclei (%): 6%
  Population Tubulin-Different-Phenotype (%): 3%
  Total Cell Count: 271
[8]
  Population Apoptotic (%): 100%
  Population Fragmented Nuclei (%): 12%
  Population Healthy Nuclei (%): 76%
  Population Hoechst High Intensity Objects (%): 0%
  Population Membrane Permeable-Phenotype (%): 4%
  Population Mitochondria Different-Phenotype (%): 2%
  Population Mitotic Cells (%): 0%
  Population Normal (%): 99%
  Population Pyknosed Nuclei (%): 10%
  Population Tubulin-Different-Phenotype (%): 1%
  Total Cell Count: 131
[9]
  Population Apoptotic (%): 87%
  Population Fragmented Nuclei (%): 22%
  Population Healthy Nuclei (%): 68%
  Population Hoechst High Intensity Objects (%): 2%
  Population Membrane Permeable-Phenotype (%): 4%
  Population Mitochondria Different-Phenotype (%): 2%
  Population Mitotic Cells (%): 12%
  Population Normal (%): 97%
  Population Pyknosed Nuclei (%): 9%
  Population Tubulin-Different-Phenotype (%): 2%
  Total Cell Count: 367
[10]
  Population Apoptotic (%): 95%
  Population Fragmented Nuclei (%): 18%
  Population Healthy Nuclei (%): 71%
  Population Hoechst High Intensity Objects (%): 3%
  Population Membrane Permeable-Phenotype (%): 6%
  Population Mitochondria Different-Phenotype (%): 5%
  Population Mitotic Cells (%): 4%
  Population Normal (%): 96%
  Population Tubulin-Different-Phenotype (%): 6%
  Total Cell Count: 236
[11]
  Population Apoptotic (%): 88%
  Population Fragmented Nuclei (%): 13%
  Population Healthy Nuclei (%): 76%
  Population Hoechst High Intensity Objects (%): 0%
  Population Membrane Permeable-Phenotype (%): 4%
  Population Mitochondria Different-Phenotype (%): 0%
  Population Mitotic Cells (%): 11%
  Population Normal (%): 99%
  Population Pyknosed Nuclei (%): 10%
  Population Tubulin-Different-Phenotype (%): 3%
  Total Cell Count: 362
[12]
  Population Apoptotic (%): 100%
  Population Fragmented Nuclei (%): 11%
  Population Healthy Nuclei (%): 77%
  Population Hoechst High Intensity Objects (%): 2%
  Population Membrane Permeable-Phenotype (%): 6%
  Population Mitochondria Different-Phenotype (%): 1%
  Population Mitotic Cells (%): 0%
  Population Normal (%): 97%
  Population Tubulin-Different-Phenotype (%): 4%
  Total Cell Count: 165
